Experimental data reported in the RNAGym collection of RNA variant scans (doi:10.1126/science.aae0568).
This sample holds only a part of the variants without activity.

B1: tRNA (parent)
chain: GUUCCGUUGGCGUAAUGGUAACGCGUCUCCCUCCUAAGGAGAAGACUGCGGGUUCGAGUCCCGUACGGAACG

Variants of: B1
Experiment: yeast fitness relative to wild type (ratio to wild type); higher = fitter; tRNA-Arg(CCU), competitive growth, 37 C, YPD
In short: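 Variants of the tRNA-Arg(CCU) gene, chemically synthesised with a 3% per-site mutation rate at 69 sites, were placed at the native genomic locus in Saccharomyces cerevisiae. The pooled strains were competed in YPD at 37°C for 24 hours in six parallel replicates. Gene amplicons from the start population and from each end population were read by 100-nucleotide paired-end sequencing. Darwinian fitness relative to wild type came from changes in genotype frequencies; genotypes needed ≥ 100 starting reads, and estimates < 0.5 were set to 0.5.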

Question: With GUUCCGUUGGCGUAAUGGUAACGUGUCUCCCUCCUAAGGAGUAGACUGCGGCUUCGAGUCCCAUACGGAACG [C24U A42U G52C G63A] as the variant, how does the yeast fitness read?
Answer: ≤ 0.5

Question: Which yeast fitness does the source give for GUUCCGUUGGCGUAAUGGUAACGGGUCGCCCUCCUAAGGAGAAGAGUGCGGGUUCGAGUCCCGUACGGAACG [C24G U28G C46G] here?
Answer: ≤ 0.5

Question: Which yeast fitness does the source give for GUUCCGUUGGCGUAAUGGUAACGUGUCUCCCUCCUUGGGCGAAGACUGCGGGUUCGAGUCCCGUACGGAACG [C24U A36U A37G A40C] here?
Answer: ≤ 0.5

Question: For GUUCCGUUGGCGUAAUGGUAACGGGUCCCCCUCCUAAGGAGAAGACUGCGGGUACGAGUCCCGUACGGAACG [C24G U28C U54A], which yeast fitness is on record?
Answer: ≤ 0.5

Question: For GUUCCGUUGGCGUAAUGGUAACGGGUCUCCCACCUAAGGAGAGGACUGCAGGUUCGAGUCCCGUACGGAACG [C24G U32A A43G G50A], which yeast fitness is on record?
Answer: ≤ 0.5

Question: For GUUCCGUUGGCGUAAUGGUAACGUGUCUCCCUCCUAAGGAGAAGACUGCGGGUUCGAGUCCCGUACGGAACG [C24U], which yeast fitness is on record?
Answer: 0.983

Question: With GUUCCGUUGGCGUAAUGGUAACGGGUCACCAUCCUAAGGAGAAGACUGCGGGUUCGAGUCCCGUACGGAACG [C24G U28A C31A] as the variant, how does the yeast fitness read?
Answer: ≤ 0.5

Question: Which yeast fitness does the source give for GUUCCGUUGGCGUAAUGGUAACGGGUCUCCCUCCUAAGGAGAAGACCGCGGGGACGACUCCCGUACGGAACG [C24G U47C U53G U54A G58C] here?
Answer: ≤ 0.5

Question: For GUUCCGUUGGCGUAAUGGUAACGUGUCUCCCUCCUACGGGGAAGACUGCGGGUACGAGUCCCGUACGGAACG [C24U A37C A40G U54A], which yeast fitness is on record?
Answer: ≤ 0.5

Question: With GUUCCGUUGGCGUAAUGGUAACGGGUCGCCCUCCUAAGGAGAAGAGUGCGGGUUCGAGUCCCGUAUGGAACG [C24G U28G C46G C66U] as the variant, how does the yeast fitness read?
Answer: ≤ 0.5

Question: With GUUCCGUUGGCGUAAUGGUAACGUGUCUCCCUCCUAAGGAGUAGACUGCGGGUUCGAGUCCCGUACAGAACG [C24U A42U G67A] as the variant, how does the yeast fitness read?
Answer: 0.567

Question: With GUUCCGUUGGCGUAAUGGUAACGGGUCUCCCUCCUAAGGAGAAGACUGCGGGAUCGAGUCCCGUACGGAACG [C24G U53A] as the variant, how does the yeast fitness read?
Answer: 0.533

Question: Which yeast fitness does the source give for GUUCCGUUGGCGUAAUGGUAACGUGUCUCCCUCCUAGGGAGAGGACUGCGGGUUCGAGUCCCGUACGGAUCG [C24U A37G A43G A70U] here?
Answer: ≤ 0.5

Question: Which yeast fitness does the source give for GUUCCGUUGGCGUAAUGGUAACGGGUCUCCCUCCUAAGGAGAAGACUGCGGGAUGGAGUCCCGUACGGAACG [C24G U53A C55G] here?
Answer: ≤ 0.5

Question: With GUUCCGUUGGCGUAAUGGUAACGUGUCUCCCUCCUAAGGAGCAGAAUGCGGGUACGAGUCCCGUACGGAACG [C24U A42C C46A U54A] as the variant, how does the yeast fitness read?
Answer: ≤ 0.5

Question: For GUUCCGUUGGCGUAAUGGUAACGGGACUCCCUCCUAAGGAGAAGACUGCGGGUUCGAGUGCCGUACGGAACG [C24G U26A C60G], which yeast fitness is on record?
Answer: ≤ 0.5

Question: Which yeast fitness does the source give for GUUCCGUUGGCGUAAUGGUAACGGGUCCGCCUCCUAAGGAGAAGACUGCGGGUUCGAGUCCCGUACGGAACG [C24G U28C C29G] here?
Answer: ≤ 0.5

Question: With GUUCCGUUGGCGUAAUGGUAACGUGUCUCCCUCCUCAGGAGAUGACUGCGGGUUCGAGUCCCGUACGGUACG [C24U A36C A43U A69U] as the variant, how does the yeast fitness read?
Answer: 0.517

Question: With GUUCCGUUGGCGUAAUGGUAACGUGUCUCCCUCCUAGGGAGAAGACUGCGGGUUCGAGUCCCCUAUGGAACG [C24U A37G G63C C66U] as the variant, how does the yeast fitness read?
Answer: 0.581

Question: With GUUCCGUUGGCGUAAUGGUAACGGGUCUCCCUCCUAAGGAGAAGACUGCGGGGACGACUCCCGUACGGAACG [C24G U53G U54A G58C] as the variant, how does the yeast fitness read?
Answer: 0.552

Question: For GUUCCGUUGGCGUAAUGGUAACGUGUCUCCCUCCUAAGGUGAAGACUGCGGGUUCGAGUCCCGUACGGAACG [C24U A40U], which yeast fitness is on record?
Answer: 0.78

Question: For GUUCCGUUGGCGUAAUGGUAACGUGUCUCCCUCCUAAGGCGAAGACUGCGGGUUCGAGUCCCGUACGGAACG [C24U A40C], which yeast fitness is on record?
Answer: 0.806

Question: Which yeast fitness does the source give for GUUCCGUUGGCGUAAUGGUAACGUGUCUCCCUCCUAGGGAGAAGACUGGGGGUUCGAGUCCCGUACGGAACG [C24U A37G C49G] here?
Answer: ≤ 0.5

Question: With GUUCCGUUGGCGUAAUGGUAACGUGUCUCCCUCCUAUGGAGAAGAAUGCGGGUUCGAGUCCCGUACGGAUCG [C24U A37U C46A A70U] as the variant, how does the yeast fitness read?
Answer: ≤ 0.5

Question: Which yeast fitness does the source give for GUUCCGUUGGCGUAAUGGUAACGGGUCUCCCUCCUAAGGAGAAGACGGCGGGCUCGAGUCCCGUACGGAACG [C24G U47G U53C] here?
Answer: 0.713

Question: Which yeast fitness does the source give for GUUCCGUUGGCGUAAUGGUAACGUGUCUCCCUCCUAGGGAGAAGUCUGCGGGUUCGAGUCCCGUACGGAACG [C24U A37G A45U] here?
Answer: 0.562

Question: Which yeast fitness does the source give for GUUCCGUUGGCGUAAUGGUAACGUGUCUCCCUCCUAUGGAGAAGACUGCGGGUUCGAGUCCCCUACGGAACG [C24U A37U G63C] here?
Answer: ≤ 0.5

Question: Which yeast fitness does the source give for GUUCCGUUGGCGUAAUGGUAACGGGUCCCCCGCCUAAGGAGAAGACUGCGGGUUCGAGUCCCGUACGGGACG [C24G U28C U32G A69G] here?
Answer: ≤ 0.5

Question: With GUUCCGUUGGCGUAAUGGUAACGGGUCUCCCUCCCAAGGAGAAGACUGCGGGUUCGAGUCCCGUACGGAACG [C24G U35C] as the variant, how does the yeast fitness read?
Answer: ≤ 0.5

Question: Which yeast fitness does the source give for GUUCCGUUGGCGUAAUGGUAACGUGUCUCCCUCCUAAGGAGUCGACUGCGGGUUCGAGUCCCGUACGGAACG [C24U A42U A43C] here?
Answer: 0.889

Question: With GUUCCGUUGGCGUAAUGGUAACGUGUCUCCCUCCUAAGGAGUUGACUGCGGGUUCGAGUCCCGUACGGAACG [C24U A42U A43U] as the variant, how does the yeast fitness read?
Answer: 1.02

Question: For GUUCCGUUGGCGUAAUGGUAACGGGUCGCCCUCCUAAGGAGAAGCCCGCGGGUUCGAGUCCCGAACGGAACG [C24G U28G A45C U47C U64A], which yeast fitness is on record?
Answer: 0.6

Question: Which yeast fitness does the source give for GUUCCGUUGGCGUAAUGGUAACGUGUCUCCCUCCUAAGGAGGAGACUGCGGGUUCGAGUCCCGUACGGACCG [C24U A42G A70C] here?
Answer: 0.642

Question: With GUUCCGUUGGCGUAAUGGUAACGUGUCUCCCUCCUAUGGAGAAGACUGCGGGUUCGAGUCCCGUUCGGCACG [C24U A37U A65U A69C] as the variant, how does the yeast fitness read?
Answer: ≤ 0.5

Question: With GUUCCGUUGGCGUAAUGGUAACGGGACUCCCUCCUAAGGAGAAGAAUGCGGGUUCGAGUCCUGUACGGAACG [C24G U26A C46A C62U] as the variant, how does the yeast fitness read?
Answer: 0.578

Question: Which yeast fitness does the source give for GUUCCGUUGGCGUAAUGGUAACGGGUCUCCCACCUAAGGAGAGGACUGCAGGUUCGAGUCCCGUCCGGAACG [C24G U32A A43G G50A A65C] here?
Answer: ≤ 0.5

Question: For GUUCCGUUGGCGUAAUGGUAACGGGUCUCCCUCCUAAGGAGAAGACUGCGGGUACGAGUCCCGUUUGGAACG [C24G U54A A65U C66U], which yeast fitness is on record?
Answer: ≤ 0.5

Question: Which yeast fitness does the source give for GUUCCGUUGGCGUAAUGGUAACGUGUCUCCCUCCUUAGGAGAAGACUGCGGGUUCGAGUACCGUACGGAACG [C24U A36U C60A] here?
Answer: ≤ 0.5
